Reference: ChEMBL document CHEMBL2062435, “Synthesis and in vitro antibacterial activity of gemifloxacin derivatives containing a substituted benzyloxime moiety” (2012)

Experiments:
Assay type in all cases: functional
Escherichia coli [1] = assay: Antimicrobial activity against extended spectrum beta-lactamases-producing Escherichia coli 10-3 after 18-24 hrs by two-fold serial dilution method
In short: (§1)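 Agar-medium twofold serial dilution against Gram-positive and Gram-negative strains; MIC taken as the lowest compound concentration giving complete inhibition of bacterial growth after incubation at 35 °C for 18-24 h.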

Enterococcus faecium [2] = assay: Antimicrobial activity against Enterococcus faecium 10-5 after 18-24 hrs by two-fold serial dilution method; in short: as §1
Klebsiella pneumoniae [3] = assay: Antimicrobial activity against Klebsiella pneumoniae 10-3 after 18-24 hrs by two-fold serial dilution method; in short: as §1
Klebsiella pneumoniae [4] = assay: Antimicrobial activity against Klebsiella pneumoniae 10-4 after 18-24 hrs by two-fold serial dilution method; in short: as §1
Escherichia coli [5] = assay: Antimicrobial activity against extended spectrum beta-lactamases-producing Escherichia coli 10-2 after 18-24 hrs by two-fold serial dilution method; in short: as §1
Enterococcus faecalis [6] = assay: Antimicrobial activity against Enterococcus faecalis 10-5 after 18-24 hrs by two-fold serial dilution method; in short: as §1
Escherichia coli [7] = assay: Antimicrobial activity against Escherichia coli 10-2 after 18-24 hrs by two-fold serial dilution method; in short: as §1
Pseudomonas aeruginosa [8] = assay: Antimicrobial activity against extended spectrum beta-lactamases-producing Pseudomonas aeruginosa 10-15 after 18-24 hrs by two-fold serial dilution method; in short: as §1
Staphylococcus aureus [9] = assay: Antimicrobial activity against extended spectrum beta-lactamases-producing methicillin-resistant Staphylococcus aureus 10-11 after 18-24 hrs by two-fold serial dilution method
In short: (§2)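 Agar twofold serial dilution MIC against clinical isolates. MIC was taken as the lowest concentration giving complete inhibition of bacterial growth after incubation at 35 °C for 18-24 h.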

Escherichia coli [10] = assay: Antimicrobial activity against Escherichia coli ATCC 25922 after 18-24 hrs by two-fold serial dilution method; in short: as §1
Escherichia coli [11] = assay: Antimicrobial activity against Escherichia coli 10-3 after 18-24 hrs by two-fold serial dilution method; in short: as §1
Pseudomonas aeruginosa [12] = assay: Antimicrobial activity against Pseudomonas aeruginosa 10-12 after 18-24 hrs by two-fold serial dilution method; in short: as §1
Enterococcus faecalis [13] = assay: Antimicrobial activity against Enterococcus faecalis 10-6 after 18-24 hrs by two-fold serial dilution method; in short: as §1
[14] = test system: Staphylococcus epidermidis; assay: Antimicrobial activity against extended spectrum beta-lactamases-producing methicillin-resistant Staphylococcus epidermidis 10-13 after 18-24 hrs by two-fold serial dilution method; in short: as §2
Pseudomonas aeruginosa [15] = assay: Antimicrobial activity against extended spectrum beta-lactamases-producing Pseudomonas aeruginosa 10-9 after 18-24 hrs by two-fold serial dilution method; in short: as §1
Pseudomonas aeruginosa [16] = assay: Antimicrobial activity against extended spectrum beta-lactamases-producing Pseudomonas aeruginosa 10-20 after 18-24 hrs by two-fold serial dilution method; in short: as §1
Klebsiella pneumoniae [17] = assay: Antimicrobial activity against extended spectrum beta-lactamases-producing Klebsiella pneumoniae 10-3 after 18-24 hrs by two-fold serial dilution method; in short: as §1
Pseudomonas aeruginosa [18] = assay: Antimicrobial activity against extended spectrum beta-lactamases-producing Pseudomonas aeruginosa 10-18 after 18-24 hrs by two-fold serial dilution method; in short: as §1
Enterococcus faecium [19] = assay: Antimicrobial activity against Enterococcus faecium 10-9 after 18-24 hrs by two-fold serial dilution method; in short: as §1
Staphylococcus aureus [20] = assay: Antimicrobial activity against extended spectrum beta-lactamases-producing methicillin-sensitive Staphylococcus aureus 10-13 after 18-24 hrs by two-fold serial dilution method; in short: as §1
Streptococcus pneumoniae [21] = assay: Antimicrobial activity against extended spectrum beta-lactamases-producing Streptococcus pneumoniae 10-4 after 18-24 hrs by two-fold serial dilution method; in short: as §1
Pseudomonas aeruginosa [22] = assay: Antimicrobial activity against extended spectrum beta-lactamases-producing Pseudomonas aeruginosa 10-5 after 18-24 hrs by two-fold serial dilution method; in short: as §1
Escherichia coli [23] = assay: Antimicrobial activity against Escherichia coli 10-1 after 18-24 hrs by two-fold serial dilution method; in short: as §1
[24] = test system: Staphylococcus epidermidis; assay: Antimicrobial activity against extended spectrum beta-lactamases-producing methicillin-sensitive Staphylococcus epidermidis 10-11 after 18-24 hrs by two-fold serial dilution method; in short: as §1
Staphylococcus aureus [25] = assay: Antimicrobial activity against extended spectrum beta-lactamases-producing methicillin-sensitive Staphylococcus aureus 10-14 after 18-24 hrs by two-fold serial dilution method; in short: as §1
Staphylococcus aureus [26] = assay: Antimicrobial activity against Staphylococcus aureus ATCC […] after 18-24 hrs by two-fold serial dilution method; in short: as §1
Enterococcus faecalis [27] = assay: Antimicrobial activity against Enterococcus faecalis 10-7 after 18-24 hrs by two-fold serial dilution method; in short: as §1
Klebsiella pneumoniae [28] = assay: Antimicrobial activity against extended spectrum beta-lactamases-producing Klebsiella pneumoniae 10-1 after 18-24 hrs by two-fold serial dilution method; in short: as §1
Klebsiella pneumoniae [29] = assay: Antimicrobial activity against extended spectrum beta-lactamases-producing Klebsiella pneumoniae 10-2 after 18-24 hrs by two-fold serial dilution method; in short: as §1
Staphylococcus aureus [30] = assay: Antimicrobial activity against extended spectrum beta-lactamases-producing methicillin-resistant Staphylococcus aureus 10-15 after 18-24 hrs by two-fold serial dilution method; in short: as §2
Klebsiella pneumoniae [31] = assay: Antimicrobial activity against Klebsiella pneumoniae 10-2 after 18-24 hrs by two-fold serial dilution method; in short: as §1
Streptococcus pneumoniae [32] = assay: Antimicrobial activity against extended spectrum beta-lactamases-producing Streptococcus pneumoniae 10-1 after 18-24 hrs by two-fold serial dilution method; in short: as §1
[33] = test system: Staphylococcus epidermidis; assay: Antimicrobial activity against extended spectrum beta-lactamases-producing methicillin-sensitive Staphylococcus epidermidis 10-15 after 18-24 hrs by two-fold serial dilution method; in short: as §1
[34] = test system: Staphylococcus epidermidis; assay: Antimicrobial activity against extended spectrum beta-lactamases-producing methicillin-sensitive Staphylococcus epidermidis 10-13 after 18-24 hrs by two-fold serial dilution method; in short: as §1
[35] = test system: Staphylococcus epidermidis; assay: Antimicrobial activity against extended spectrum beta-lactamases-producing methicillin-resistant Staphylococcus epidermidis 10-10 after 18-24 hrs by two-fold serial dilution method; in short: as §2
Escherichia coli [36] = assay: Antimicrobial activity against extended spectrum beta-lactamases-producing Escherichia coli 10-4 after 18-24 hrs by two-fold serial dilution method; in short: as §1

Row | Structure (SMILES) | MIC (Escherichia coli [1]) [µg/mL] | MIC (Enterococcus faecium [2]) [µg/mL] | MIC (Klebsiella pneumoniae [3]) [µg/mL] | MIC (Klebsiella pneumoniae [4]) [µg/mL] | MIC (Escherichia coli [5]) [µg/mL] | MIC (Enterococcus faecalis [6]) [µg/mL] | MIC (Escherichia coli [7]) [µg/mL] | MIC (Pseudomonas aeruginosa [8]) [µg/mL] | MIC (Staphylococcus aureus [9]) [µg/mL] | MIC (Escherichia coli [10]) [µg/mL] | MIC (Escherichia coli [11]) [µg/mL] | MIC (Pseudomonas aeruginosa [12]) [µg/mL] | MIC (Enterococcus faecalis [13]) [µg/mL] | MIC [14] [µg/mL] | MIC (Pseudomonas aeruginosa [15]) [µg/mL] | MIC (Pseudomonas aeruginosa [16]) [µg/mL] | MIC (Klebsiella pneumoniae [17]) [µg/mL] | MIC (Pseudomonas aeruginosa [18]) [µg/mL] | MIC (Enterococcus faecium [19]) [µg/mL] | MIC (Staphylococcus aureus [20]) [µg/mL] | other results
1 | COc1ccc(CO/N=C2\CN(c3nc4c(cc3F)c(=O)c(C(=O)O)cn4C3CC3)CC2CN)cc1.CS(=O)(=O)O (racemic) | 16 | 4 | 4 | 128 | 128 | 0.125 | 2 | 8 | 1 | 0.06 | 8 | 2 | 2 | 0.5 | 4 | 2 | 128 | 4 | 8 | 0.015 | MIC (Streptococcus pneumoniae [21]): 0.125 µg/mL; MIC (Pseudomonas aeruginosa [22]): 4 µg/mL; MIC (Escherichia coli [23]): 32 µg/mL; MIC [24]: 0.5 µg/mL; MIC (Staphylococcus aureus [25]): 0.03 µg/mL; MIC (Staphylococcus aureus [26]): 0.015 µg/mL; MIC (Enterococcus faecalis [27]): 1 µg/mL; MIC (Klebsiella pneumoniae [28]): 64 µg/mL; MIC (Klebsiella pneumoniae [29]): 128 µg/mL; MIC (Staphylococcus aureus [30]): 0.25 µg/mL; MIC (Klebsiella pneumoniae [31]): 128 µg/mL; MIC (Streptococcus pneumoniae [32]): 0.125 µg/mL; MIC [33]: 2 µg/mL; MIC [34]: 0.03 µg/mL; MIC [35]: 0.5 µg/mL; MIC (Escherichia coli [36]): 2 µg/mL
2 | COc1ccc(CO/N=C2\CN(c3nc4c(cc3F)c(=O)c(C(=O)O)cn4C3CC3)CC2CN)c(OC)c1OC.CS(=O)(=O)O (racemic) | 32 | 4 | 8 | > 128 | 128 | 1 | 16 | 16 | 2 | 0.03 | 16 | 8 | 2 | 0.5 | 8 | 4 | > 128 | 8 | 8 | 0.015 | MIC (Streptococcus pneumoniae [21]): 0.06 µg/mL; MIC (Pseudomonas aeruginosa [22]): 8 µg/mL; MIC (Escherichia coli [23]): 64 µg/mL; MIC [24]: 2 µg/mL; MIC (Staphylococcus aureus [25]): 0.015 µg/mL; MIC (Staphylococcus aureus [26]): 0.015 µg/mL; MIC (Enterococcus faecalis [27]): 2 µg/mL; MIC (Klebsiella pneumoniae [28]): > 128 µg/mL; MIC (Klebsiella pneumoniae [29]): > 128 µg/mL; MIC (Staphylococcus aureus [30]): 0.25 µg/mL; MIC (Klebsiella pneumoniae [31]): > 128 µg/mL; MIC (Streptococcus pneumoniae [32]): 0.5 µg/mL; MIC [33]: 2 µg/mL; MIC [34]: 0.03 µg/mL; MIC [35]: 2 µg/mL; MIC (Escherichia coli [36]): 4 µg/mL
